Assay [1] concerns the target T1, P2Y purinoceptor 6 (Homo sapiens, UniProt Q15077). The assay is described as follows: Agonist activity at human P2Y6 receptor expressed in human 1321N1 cells assessed as stimulation of [3H]inositol phosphate accumulation by liquid scintillation counting. It is filed as functional, cell-based. Summed up: (§1)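 Stable 1321N1 lines made by retroviral expression of each human receptor (parent cells lack P2YRs), seeded at 20000 cells/well two days ahead. Labelled 16 h with 1.0 μCi [3H]myo-inositol in serum-free, inositol-free DMEM. Agonist given in 100 mM Hepes pH 7.3/HBSS with 50 mM LiCl for 30 min at 37 °C. Stopped with ice-cold 50 mM formic acid, then neutralised. Total inositol phosphates taken off Dowex AG1-X8 and counted by scintillation.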

Assay [2] concerns the target T2, P2Y purinoceptor 2 (Homo sapiens, UniProt P41231). The assay can be described thus: Agonist activity at human P2Y2 receptor expressed in human 1321N1 cells assessed as stimulation of [3H]inositol phosphate accumulation by liquid scintillation counting. It is filed as functional, cell-based. The procedure, abridged:
as §1

The target in assay [3] is T3, P2Y purinoceptor 4 (Homo sapiens, UniProt P51582). The assay can be described thus: Agonist activity at human P2Y4 receptor expressed in human 1321N1 cells assessed as stimulation of [3H]inositol phosphate accumulation by liquid scintillation counting. It is filed as functional, cell-based. Summed up: as §1
T3 sequence (P51582 whole entry): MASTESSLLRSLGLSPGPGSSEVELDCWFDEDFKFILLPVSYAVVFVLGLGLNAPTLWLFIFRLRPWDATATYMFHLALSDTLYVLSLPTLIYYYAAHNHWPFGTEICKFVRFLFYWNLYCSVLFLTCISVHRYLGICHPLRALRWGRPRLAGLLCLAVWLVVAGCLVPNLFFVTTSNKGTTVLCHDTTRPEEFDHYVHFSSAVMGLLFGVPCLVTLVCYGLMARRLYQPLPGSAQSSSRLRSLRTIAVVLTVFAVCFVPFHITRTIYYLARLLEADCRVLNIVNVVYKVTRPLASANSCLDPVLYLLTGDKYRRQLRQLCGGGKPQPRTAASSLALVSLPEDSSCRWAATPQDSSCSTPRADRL
Assay [4] deals with T3, P2Y purinoceptor 4. The assay is described as follows: Agonist activity at human P2Y4 receptor expressed in human 1321N1 cells by functional assay. It is filed as cell-based. The procedure, abridged: as §1
In assay [5] the target is T1, P2Y purinoceptor 6. The assay can be described thus: Agonist activity at human P2Y6 receptor expressed in human 1321N1 cells by functional assay. It is filed as cell-based. The procedure, abridged:
as §1

The target in assay [6] is T2, P2Y purinoceptor 2. The assay is described as follows: Agonist activity at human P2Y2 receptor expressed in human 1321N1 cells by functional assay. It is filed as cell-based. Summed up: as §1
The target in assay [7] is T1, P2Y purinoceptor 6. The assay is described as follows: Binding affinity to human P2Y6 receptor expressed in human 1321N1 cells assessed as fluorescence intensity at 1 uM for 30 mins by fluorescence microscopy. It is filed as cell-based. Summed up: (§2)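 P2Y6R-1321N1 cells on glass coverslips at 80% confluence, given fresh medium and, where stated, 10 μM noncompetitive antagonist MRS2578 for 30 min at 37 °C. Fluorescent ligand then added to 1 μM final for 30 min at 37 °C. Cells washed with ice-cold PBS, mounted and imaged by fluorescence microscopy.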

In assay [8] the target is T1, P2Y purinoceptor 6. The assay can be described thus: Binding affinity to human P2Y6 receptor expressed in human 1321N1 cells assessed as fluorescence intensity at 100 nM for 30 mins by flow cytometry (FCM) binding assay in presence of 10 uM P1-(uridine 5'-)-P4-(N4-methoxycytidine5'-)[…] selective dinucleotide agonist. It is filed as cell-based. Summed up:
(§3)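 P2Y6R-1321N1 cells grown in DMEM with 5% FBS, used at 80% confluence. Preincubated 30 min with 100 μM α,β-methylene-ADP plus 10 μM competing ligand, then 100 nM fluorescent ligand for 20–30 min. Cells washed three times in ice-cold DPBS, detached with 0.2% EDTA and analysed by flow cytometry (FL-4 channel, 10,000 events). MFI corrected for autofluorescence and expressed relative to ligand alone (100%); n = 4, mean ± SEM.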

Assay [9] addresses T1, P2Y purinoceptor 6. The assay is described as follows: Binding affinity to human P2Y6 receptor expressed in human 1321N1 cells assessed as fluorescence intensity at 100 nM for 30 mins by flow cytometry (FCM) binding assay in presence of 10 uM suramin competitive antagonist. It is filed as cell-based. The procedure, abridged:
as §3
A general note: A flow cytometer gives signals particle by particle.

In assay [10] the target is T1, P2Y purinoceptor 6. The assay can be described thus: Binding affinity to human P2Y6 receptor expressed in human 1321N1 cells assessed as fluorescence intensity at 100 nM for 30 mins by flow cytometry (FCM) binding assay in presence of 10 uM MRS2578 noncompetitive antagonist. It is filed as cell-based. Summed up:
as §3

The target of assay [11] is T1, P2Y purinoceptor 6. The assay can be described thus: Binding affinity to human P2Y6 receptor expressed in human 1321N1 cells assessed as fluorescence intensity at 100 nM for 30 mins by flow cytometry (FCM) binding assay in presence of 100 uM ecto-nucleotidase inhibitor alpha, beta-methylene-adenosine 5'-diphosphate. It is filed as cell-based. The procedure, abridged: as §3

Assay [12] deals with T1, P2Y purinoceptor 6. The assay can be described thus: Binding affinity to human P2Y6 receptor expressed in human 1321N1 cells assessed as fluorescence intensity at 100 nM for 30 mins by flow cytometry (FCM) binding assay in presence of 10 uM MRS2179 P2Y1R-selective antagonist. It is filed as cell-based. Summed up:
as §3

Assay [13] has as its target T1, P2Y purinoceptor 6. The assay can be described thus: Binding affinity to human P2Y6 receptor expressed in human 1321N1 cells assessed as fluorescence intensity at 1 uM for 30 mins by fluorescence microscopy in presence of 10 uM MRS2578 noncompetitive antagonist. It is filed as cell-based. Summed up:
as §2

Active and inactive are the calls of the source. No cut-off for these calls is given here.

T2 sequence (P41231 whole entry): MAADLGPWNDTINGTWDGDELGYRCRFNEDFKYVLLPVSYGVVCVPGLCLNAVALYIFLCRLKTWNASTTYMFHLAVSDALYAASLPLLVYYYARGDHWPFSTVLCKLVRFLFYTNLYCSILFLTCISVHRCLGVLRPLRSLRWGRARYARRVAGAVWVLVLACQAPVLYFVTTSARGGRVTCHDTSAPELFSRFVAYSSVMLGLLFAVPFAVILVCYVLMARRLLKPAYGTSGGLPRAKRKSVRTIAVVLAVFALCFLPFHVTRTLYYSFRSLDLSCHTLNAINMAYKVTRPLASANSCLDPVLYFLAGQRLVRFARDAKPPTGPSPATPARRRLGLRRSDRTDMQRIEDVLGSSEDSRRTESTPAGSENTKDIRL
T1 sequence (Q15077 whole entry): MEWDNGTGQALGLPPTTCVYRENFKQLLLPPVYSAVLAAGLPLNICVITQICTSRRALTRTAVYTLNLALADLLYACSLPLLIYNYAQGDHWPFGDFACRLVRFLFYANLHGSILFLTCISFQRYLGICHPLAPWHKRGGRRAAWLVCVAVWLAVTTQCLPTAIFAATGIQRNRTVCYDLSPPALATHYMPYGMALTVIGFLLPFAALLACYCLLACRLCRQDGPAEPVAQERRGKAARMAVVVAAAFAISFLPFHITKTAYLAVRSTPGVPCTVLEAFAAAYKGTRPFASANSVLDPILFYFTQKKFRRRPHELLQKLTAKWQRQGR

For orientation: EC50 means the concentration giving half of the maximal effect. As to `C#CCCNC(=O)COc1ccc(CCCO/N=c2/ccn([C@@H]3O[C@H](COP(=O)(O)OP(=O)(O)OP(=O)(O)O)[C@@H](O)[C@H]3O)c(=O)[nH]2)cc1`, the EC50 on P2Y purinoceptor 6 [1] amounted to 183 nM; at P2Y purinoceptor 2 [2] it was 109 nM; at P2Y purinoceptor 4 [3], 40 nM.
On the same counts, the results for `COc1ccc(CCCO/N=c2/ccn([C@@H]3O[C@H](COP(=O)(O)OP(=O)(O)OP(=O)(O)O)[C@@H](O)[C@H]3O)c(=O)[nH]2)cc1` are 277 nM, 47 nM and 23 nM.
On to `O=c1ccn([C@@H]2O[C@H](COP(=O)(O)OP(=O)(O)OP(=O)(O)OP(=O)(O)OC[C@H]3O[C@@H](n4cc/c(=N/OCCCc5ccccc5)[nH]c4=O)[C@H](O)[C@@H]3O)[C@@H](O)[C@H]2O)c(=O)[nH]1`, for which the EC50 at P2Y purinoceptor 4 [4] came to 93 nM; at P2Y purinoceptor 6 [5], 332 nM; on P2Y purinoceptor 2 [6] it was 389 nM.
On to `O=c1[nH]/c(=N\OCCCc2cccc([N+](=O)[O-])c2)ccn1[C@@H]1O[C@H](COP(=O)(O)OP(=O)(O)OP(=O)(O)O)[C@@H](O)[C@H]1O`, for which the EC50 at P2Y purinoceptor 6 [1] turned out to be 9700 nM; on P2Y purinoceptor 2 [2], 457 nM; at P2Y purinoceptor 4 [3] it was 95 nM.
The matching figures for `N#CC(CCO/N=c1/ccn([C@@H]2O[C@H](COP(=O)(O)OP(=O)(O)OP(=O)(O)O)[C@@H](O)[C@H]2O)c(=O)[nH]1)(c1ccccc1)c1ccccc1`: 177 nM, 934 nM and 47 nM.
On the same counts, the results for `O=c1[nH]/c(=N\OCCCc2ccc(Br)cc2)ccn1[C@@H]1O[C@H](COP(=O)(O)OP(=O)(O)OP(=O)(O)O)[C@@H](O)[C@H]1O` are 225 nM, 350 nM and 141 nM.
On the same counts, the results for `O=c1[nH]/c(=N\OCCCc2cccc(I)c2)ccn1[C@@H]1O[C@H](COP(=O)(O)OP(=O)(O)OP(=O)(O)O)[C@@H](O)[C@H]1O` are 299 nM, 325 nM and 114 nM.
Regarding `O=c1[nH]/c(=N\OCCCCc2ccccc2)ccn1[C@@H]1O[C@H](COP(=O)(O)OP(=O)(O)OP(=O)(O)O)[C@@H](O)[C@H]1O`, the EC50 stood at 251 nM at P2Y purinoceptor 6 [1], 214 nM at P2Y purinoceptor 2 [2] and 54 nM on P2Y purinoceptor 4 [3].
The matching figures for `O=c1[nH]/c(=N\OCCCc2ccc(I)cc2)ccn1[C@@H]1O[C@H](COP(=O)(O)OP(=O)(O)OP(=O)(O)O)[C@@H](O)[C@H]1O`: 90 nM, 187 nM and 91 nM.
The matching figures for `O=c1[nH]/c(=N\OCCCc2ccc([N+](=O)[O-])cc2)ccn1[C@@H]1O[C@H](COP(=O)(O)OP(=O)(O)OP(=O)(O)O)[C@@H](O)[C@H]1O`: 1330 nM, 458 nM and 84 nM.
On the same counts, the results for `O=C(O)CCCO/N=c1/ccn([C@@H]2O[C@H](COP(=O)(O)OP(=O)(O)OP(=O)(O)O)[C@@H](O)[C@H]2O)c(=O)[nH]1` are 697 nM, 299 nM and 470 nM.
In the case of `N=c1ccc2c(-c3ccc(C(=O)NCCCCCCn4cc(CCNC(=O)COc5ccc(CCCO/N=c6/ccn([C@@H]7O[C@H](COP(=O)(O)OP(=O)(O)OP(=O)(O)O)[C@@H](O)[C@H]7O)c(=O)[nH]6)cc5)nn4)cc3C(=O)O)c3ccc(N)c(S(=O)(=O)O)c3oc-2c1S(=O)(=O)O`, the EC50 amounted to 334 nM on P2Y purinoceptor 6 [1], 577 nM on P2Y purinoceptor 2 [2] and 200 nM on P2Y purinoceptor 4 [3].
The matching figures for `O=c1[nH]/c(=N\OCCOc2ccccc2)ccn1[C@@H]1O[C@H](COP(=O)(O)OP(=O)(O)OP(=O)(O)O)[C@@H](O)[C@H]1O`: 1780 nM, 3400 nM and 430 nM.
The matching figures for `O=c1[nH]/c(=N\OCCCc2ccc3ccccc3c2)ccn1[C@@H]1O[C@H](COP(=O)(O)OP(=O)(O)OP(=O)(O)O)[C@@H](O)[C@H]1O`: 90 nM, 139 nM and 128 nM.
As for `O=C(CCCCCNC(=O)COc1ccc(/C=C/c2ccc3n2[B-](F)(F)[N+]2=C(c4cccs4)C=CC2=C3)cc1)NCCCn1cc(CCNC(=O)COc2ccc(CCCO/N=c3/ccn([C@@H]4O[C@H](COP(=O)(O)OP(=O)(O)OP(=O)(O)O)[C@@H](O)[C@H]4O)c(=O)[nH]3)cc2)nn1`, the result at P2Y purinoceptor 6 [7], at P2Y purinoceptor 6 [11], at P2Y purinoceptor 6 [12] and at P2Y purinoceptor 6 [13] was Active. Moreover, the results for the EC50 at P2Y purinoceptor 6 [1], on P2Y purinoceptor 2 [2] and at P2Y purinoceptor 4 [3] were 23 nM, 66 nM and 70 nM, respectively. Also, the outcome at P2Y purinoceptor 6 [8], on P2Y purinoceptor 6 [9] and on P2Y purinoceptor 6 [10] was inactive.
In the case of `O=c1[nH]/c(=N\OCCCc2cccc(F)c2)ccn1[C@@H]1O[C@H](COP(=O)(O)OP(=O)(O)OP(=O)(O)O)[C@@H](O)[C@H]1O`, the EC50 turned out to be 539 nM on P2Y purinoceptor 6 [1], 190 nM on P2Y purinoceptor 2 [2] and 100 nM on P2Y purinoceptor 4 [3].
For the compound `O=c1[nH]/c(=N\OCCCc2ccccc2)ccn1[C@@H]1O[C@H](COP(=O)(O)OP(=O)(O)OP(=O)(O)OP(=O)(O)OC[C@H]2O[C@@H](n3cc/c(=N/OCCCc4ccccc4)[nH]c3=O)[C@H](O)[C@@H]2O)[C@@H](O)[C@H]1O`, the EC50 was 1330 nM on P2Y purinoceptor 4 [4], more than 10000 nM on P2Y purinoceptor 6 [5] and more than 10000 nM on P2Y purinoceptor 2 [6].
Consider `O=c1[nH]/c(=N\OCCCc2ccc(F)cc2)ccn1[C@@H]1O[C@H](COP(=O)(O)OP(=O)(O)OP(=O)(O)O)[C@@H](O)[C@H]1O`, for which the EC50 came to 1210 nM on P2Y purinoceptor 6 [1], 547 nM on P2Y purinoceptor 2 [2] and 105 nM on P2Y purinoceptor 4 [3].
The matching figures for `O=c1[nH]/c(=N\OCCCc2ccsc2)ccn1[C@@H]1O[C@H](COP(=O)(O)OP(=O)(O)OP(=O)(O)O)[C@@H](O)[C@H]1O`: 164 nM, 103 nM and 20 nM.
Regarding `C#CCCCO/N=c1/ccn([C@@H]2O[C@H](COP(=O)(O)OP(=O)(O)OP(=O)(O)O)[C@@H](O)[C@H]2O)c(=O)[nH]1`, the EC50 stood at 3000 nM at P2Y purinoceptor 6 [1], 168 nM on P2Y purinoceptor 2 [2] and 410 nM at P2Y purinoceptor 4 [3].
Turning to `O=c1[nH]/c(=N\OCCCc2ccncc2)ccn1[C@@H]1O[C@H](COP(=O)(O)OP(=O)(O)OP(=O)(O)O)[C@@H](O)[C@H]1O`, the 50% effective concentration (EC50) at P2Y purinoceptor 6 [1] turned out to be 4280 nM; on P2Y purinoceptor 2 [2] it was 285 nM; on P2Y purinoceptor 4 [3] it was 250 nM.
Turning to `O=c1[nH]/c(=N\OCCCc2cccnc2)ccn1[C@@H]1O[C@H](COP(=O)(O)OP(=O)(O)OP(=O)(O)O)[C@@H](O)[C@H]1O`, the EC50 came out at 2950 nM at P2Y purinoceptor 6 [1], 327 nM on P2Y purinoceptor 2 [2] and 300 nM at P2Y purinoceptor 4 [3].

Source of the values: ChEMBL document CHEMBL3259562, “4-Alkyloxyimino derivatives of uridine-5'-triphosphate: distal modification of potent agonists as a strategy for molecular probes of P2Y2, P2Y4, and P2Y6 receptors” (J Med Chem, 2014).
